What was measured:
Assay type in all cases: functional
VCaP [1] = assay: Antiproliferative activity against human VCaP cells assessed as T/C value at 1 x 10^1 uM incubated for 96 hrs by propidium iodide based 2D monolayer assay
Summary of the method: (§1)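 Cells were kept in RPMI 1640 with 25 mM HEPES, 10% FCS and gentamicin at 37 °C under 5% CO2, and plated at 4,000-20,000 cells/well. After 24 h recovery, compound in medium or medium alone (control wells) was added at 10 half-log concentrations from 0.0032 to 100 µM, in triplicate, with at most 0.3% DMSO. After 96 h, wells were PBS-washed, stained with 7 µg/ml PI and 0.1% Triton X-100, and fluorescence read at 530/620 nm. IC50 came from a 4-parameter fit, geometric mean.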

CWR22R [2] = assay: Antiproliferative activity against human 22Rv1 cells assessed as T/C value at 1 x 10^-2 uM incubated for 96 hrs by propidium iodide based 2D monolayer assay; summary of the method: as §1
LNCaP [3] = assay: Antiproliferative activity against human LNCAP cells assessed as reduction in cell growth incubated for 96 hrs by propidium iodide based 2D monolayer assay
Summary of the method: (§2)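 After 24 h recovery, compound in medium or medium alone (control wells) was added at 10 half-log concentrations from 0.0032 to 100 µM, in triplicate, with at most 0.3% DMSO. After 96 h, wells were PBS-washed, stained with 7 µg/ml PI and 0.1% Triton X-100, and fluorescence read at 530/620 nm. IC50 came from a 4-parameter fit, geometric mean.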

DU-145 [4] = assay: Antiproliferative activity against human DU145 cells assessed as T/C value at 1 x 10^-2 uM incubated for 96 hrs by propidium iodide based 2D monolayer assay; summary of the method: as §2
CWR22R [5] = assay: Antiproliferative activity against human 22Rv1 cells assessed as T/C value at 1 x 10^2 uM incubated for 96 hrs by propidium iodide based 2D monolayer assay; summary of the method: as §1
CWR22R [6] = assay: Antiproliferative activity against human 22Rv1 cells assessed as T/C value at 3.2 x 10^-2 uM incubated for 96 hrs by propidium iodide based 2D monolayer assay; summary of the method: as §1
CWR22R [7] = assay: Antiproliferative activity against human 22Rv1 cells assessed as T/C value at 1 x 10^-1 uM incubated for 96 hrs by propidium iodide based 2D monolayer assay; summary of the method: as §1
CWR22R [8] = assay: Antiproliferative activity against human 22Rv1 cells assessed as T/C value at 3.2 x 10^-1 uM incubated for 96 hrs by propidium iodide based 2D monolayer assay; summary of the method: as §1
VCaP [9] = assay: Antiproliferative activity against human VCaP cells assessed as T/C value at 1 x 10^-1 uM incubated for 96 hrs by propidium iodide based 2D monolayer assay; summary of the method: as §1
CWR22R [10] = assay: Antiproliferative activity against human 22Rv1 cells assessed as T/C value at 3.2 x 10^-3 uM incubated for 96 hrs by propidium iodide based 2D monolayer assay; summary of the method: as §1
DU-145 [11] = assay: Antiproliferative activity against human DU145 cells assessed as reduction in cell growth incubated for 96 hrs by propidium iodide based 2D monolayer assay; settings: DU-145, 96 h; summary of the method: as §2
DU-145 [12] = assay: Antiproliferative activity against human DU145 cells assessed as T/C value at 3.2 uM incubated for 96 hrs by propidium iodide based 2D monolayer assay; summary of the method: as §1
VCaP [13] = assay: Antiproliferative activity against human VCaP cells assessed as T/C value at 3.2 x 10^-1 uM incubated for 96 hrs by propidium iodide based 2D monolayer assay
Summary of the method: (§3)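 VCaP cells in RPMI 1640 with 10% FCS at 37 °C, 5% CO2, seeded 4,000–20,000 cells/well and left 24 h before dosing. Compounds from DMSO stocks were diluted in half-log steps in medium, 10 concentrations 0.0032–100 μM, triplicate wells, max 0.3% DMSO. After 96 h, cells were washed, stained with 7 μg/ml propidium iodide plus 0.1% Triton X-100 for 1–2 h at room temperature, and fluorescence read at ex 530/em 620 nm.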

LNCaP [14] = assay: Antiproliferative activity against human LNCAP cells assessed as T/C value at 3.2 x 10^-1 uM incubated for 96 hrs by propidium iodide based 2D monolayer assay; summary of the method: as §1
CWR22R [15] = assay: Antiproliferative activity against human 22Rv1 cells assessed as T/C value at 3.2 uM incubated for 96 hrs by propidium iodide based 2D monolayer assay; summary of the method: as §1
DU-145 [16] = assay: Antiproliferative activity against human DU145 cells assessed as T/C value at 1 uM incubated for 96 hrs by propidium iodide based 2D monolayer assay; summary of the method: as §2
LNCaP [17] = assay: Antiproliferative activity against human LNCAP cells assessed as T/C value at 3.2 x 10^1 uM incubated for 96 hrs by propidium iodide based 2D monolayer assay; summary of the method: as §1
VCaP [18] = assay: Antiproliferative activity against human VCaP cells assessed as T/C value at 3.2 x 10^-3 uM incubated for 96 hrs by propidium iodide based 2D monolayer assay; summary of the method: as §3
DU-145 [19] = assay: Antiproliferative activity against human DU145 cells assessed as T/C value at 3.2 x 10^-2 uM incubated for 96 hrs by propidium iodide based 2D monolayer assay; summary of the method: as §2
CWR22R [20] = assay: Antiproliferative activity against human 22Rv1 cells assessed as T/C value at 1 uM incubated for 96 hrs by propidium iodide based 2D monolayer assay; summary of the method: as §1
CWR22R [21] = assay: Antiproliferative activity against human 22Rv1 cells assessed as T/C value at 1 x 10^1 uM incubated for 96 hrs by propidium iodide based 2D monolayer assay; summary of the method: as §1
VCaP [22] = assay: Antiproliferative activity against human VCaP cells assessed as T/C value at 1 x 10^2 uM incubated for 96 hrs by propidium iodide based 2D monolayer assay; summary of the method: as §1
LNCaP [23] = assay: Antiproliferative activity against human LNCAP cells assessed as T/C value at 3.2 x 10^-2 uM incubated for 96 hrs by propidium iodide based 2D monolayer assay; summary of the method: as §1
VCaP [24] = assay: Antiproliferative activity against human VCaP cells assessed as reduction in cell growth incubated for 96 hrs by propidium iodide based 2D monolayer assay; summary of the method: as §3
LNCaP [25] = assay: Antiproliferative activity against human LNCAP cells assessed as T/C value at 1 x 10^-1 uM incubated for 96 hrs by propidium iodide based 2D monolayer assay; summary of the method: as §1
CWR22R [26] = assay: Antiproliferative activity against human 22Rv1 cells assessed as reduction in cell growth incubated for 96 hrs by propidium iodide based 2D monolayer assay; settings: 22Rv1, 96 h; summary of the method: as §2
VCaP [27] = assay: Antiproliferative activity against human VCaP cells assessed as T/C value at 3.2 x 10^1 uM incubated for 96 hrs by propidium iodide based 2D monolayer assay; summary of the method: as §3
LNCaP [28] = assay: Antiproliferative activity against human LNCAP cells assessed as T/C value at 3.2 uM incubated for 96 hrs by propidium iodide based 2D monolayer assay; summary of the method: as §1
DU-145 [29] = assay: Antiproliferative activity against human DU145 cells assessed as T/C value at 3.2 x 10^-3 uM incubated for 96 hrs by propidium iodide based 2D monolayer assay; summary of the method: as §2
VCaP [30] = assay: Antiproliferative activity against human VCaP cells assessed as T/C value at 3.2 x 10^-2 uM incubated for 96 hrs by propidium iodide based 2D monolayer assay; summary of the method: as §3
LNCaP [31] = assay: Antiproliferative activity against human LNCAP cells assessed as T/C value at 3.2 x 10^-3 uM incubated for 96 hrs by propidium iodide based 2D monolayer assay; summary of the method: as §1

| Structure (SMILES) | T/C (VCaP [1]) [%] | T/C (CWR22R [2]) [%] | IC50 (LNCaP [3]) [µM] | IC70 (LNCaP [3]) [µM] | T/C (DU-145 [4]) [%] | T/C (CWR22R [5]) [%] | T/C (CWR22R [6]) [%] | T/C (CWR22R [7]) [%] | T/C (CWR22R [8]) [%] | T/C (VCaP [9]) [%] | T/C (CWR22R [10]) [%] | IC50 (DU-145 [11]) [µM] | IC70 (DU-145 [11]) [µM] | T/C (DU-145 [12]) [%] | T/C (VCaP [13]) [%] | T/C (LNCaP [14]) [%] | T/C (CWR22R [15]) [%] | T/C (DU-145 [16]) [%] | T/C (LNCaP [17]) [%] | T/C (VCaP [18]) [%] | further results |
| --- | --- | --- | --- | --- | --- | --- | --- | --- | --- | --- | --- | --- | --- | --- | --- | --- | --- | --- | --- | --- | --- |
| CC(O)(CSc1cc(C(F)(F)F)cc(C(F)(F)F)c1)C(=O)Nc1cccc(C(F)(F)C(F)(F)F)c1 (racemic) | 38 | 109 | 3.9 | 4.68 | 121 | 5 | 112 | 106 | 107 | 115 | 104 | 8.9 | 9.6 | 133 | 109 | 111 | 75 | 134 | 6 | 104 | T/C (DU-145 [19]): 123%; T/C (CWR22R [20]): 107%; T/C (CWR22R [21]): 9%; T/C (VCaP [22]): 11%; T/C (LNCaP [23]): 99%; IC50 (VCaP [24]): 8.6 µM; IC70 (VCaP [24]): 11.7 µM; T/C (LNCaP [25]): 97%; IC50 (CWR22R [26]): 4.2 µM; IC70 (CWR22R [26]): 5.41 µM; T/C (VCaP [27]): 20%; T/C (LNCaP [28]): 72%; T/C (DU-145 [29]): 117%; T/C (VCaP [30]): 98%; T/C (LNCaP [31]): 90% |
| CC(O)(COc1ccc(C(F)(F)C(F)(F)F)cc1)C(=O)Nc1cc(C(F)(F)F)cc(C(F)(F)F)c1 (racemic) | 19 | 109 | 2.7 | 3.04 | 108 | 3 | 115 | 107 | 108 | 89 | 106 | 6.8 | 7.99 | 108 | 99 | 93 | 29 | 115 | 2 | 76 | T/C (DU-145 [19]): 108%; T/C (CWR22R [20]): 107%; T/C (CWR22R [21]): 9%; T/C (VCaP [22]): 2%; T/C (LNCaP [23]): 87%; IC50 (VCaP [24]): 3 µM; IC70 (VCaP [24]): 4.16 µM; T/C (LNCaP [25]): 96%; IC50 (CWR22R [26]): 2.5 µM; IC70 (CWR22R [26]): 3.11 µM; T/C (VCaP [27]): 6%; T/C (LNCaP [28]): 25%; T/C (DU-145 [29]): 101%; T/C (VCaP [30]): 90%; T/C (LNCaP [31]): 91% |
| CC(O)(COc1cccc(S(F)(F)(F)(F)F)c1)C(=O)Nc1cc(C(F)(F)F)cc(C(F)(F)F)c1 (racemic) | 32 | 105 | 3 | 3.1 | 101 | 2 | 109 | 99 | 101 | 92 | 107 | 5.7 | 6.66 | 105 | 92 | 83 | 29 | 120 | 1 | 111 | T/C (DU-145 [19]): 105%; T/C (CWR22R [20]): 94%; T/C (CWR22R [21]): 12%; T/C (VCaP [22]): 6%; T/C (LNCaP [23]): 83%; IC50 (VCaP [24]): 2.7 µM; IC70 (VCaP [24]): 5.41 µM; T/C (LNCaP [25]): 98%; IC50 (CWR22R [26]): 2.3 µM; IC70 (CWR22R [26]): 3.17 µM; T/C (VCaP [27]): 5%; T/C (LNCaP [28]): 18%; T/C (DU-145 [29]): 104%; T/C (VCaP [30]): 90%; T/C (LNCaP [31]): 88% |

— ChEMBL document CHEMBL4364301 (Eur J Med Chem, 2019)
